Here are results for 16 molecules from ChEMBL document CHEMBL1145973 (J Med Chem, 2003).

Molecules are shown by their SMILES.

In test [1] the target is Kappa-type opioid receptor (Cavia porcellus, UniProt P41144). The experiment in a line: Displacement of 3H-U-69,593 from Opioid receptor kappa 1 in guinea pig cerebellum preparation. In kind it is tissue-based. Background: Loss of bound radioactivity is the signal in a displacement assay; it reports binding, not function.
Test [2] concerns the target Opioid receptors; mu & kappa (Homo sapiens) (UniProt P41145+P35372). Kind of test: Relative affinity for kappa 1 and mu opioid receptors. In kind it is protein assay. In a few lines: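 Ratio of Ki at KOR, from 3H-U-69,593 competition in guinea pig cerebellum, to Ki at MOR, from 3H-DAMGO competition on hMOR-1 in CHO cells.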
Test [3] addresses T1, Mu-type opioid receptor (Homo sapiens, UniProt P35372). The experiment in a line: Displacement of [3H]DAMGO from human Opioid receptor mu 1 expressing CHO cells. In kind it is cell-based.
The target of test [4] is T1, Mu-type opioid receptor. The experiment in a line: Specific binding of GTP-gamma -35S to G proteins in CHO membrane preparation stably transfected with human Opioid receptor mu 1 in the presence of GDP and 10 uM compound. In kind it is cell membranes. In a few lines:
(§1)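 Human MOR-1 stably transfected into CHO cells; membrane preparations incubated with GDP and test compound at 10 µM. Specific [35S]GTP-γ-S binding to G proteins is expressed as a percentage of DAMGO-induced specific binding. Mean ± SD of quadruplicate measurements.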

Test [5] deals with Delta-type opioid receptor (Homo sapiens, UniProt P41143). Kind of test: Displacement of [3H]diprenorphine from human Opioid receptor delta 1 epressing HEK293 cells. In kind it is cell-based. In a few lines:
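Human DOR-1 stably transfected into HEK-293 cells; competition binding against 3H-diprenorphine. Mean ± SD of duplicate measurements.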

Test [6] concerns the target Opioid receptors; mu & delta (Homo sapiens) (UniProt P41143+P35372). The experiment in a line: Relative affinity for delta and mu opioid receptors. In kind it is protein assay.
For test [7], the target named is T1, Mu-type opioid receptor. The experiment in a line: Efficacy for Opioid receptor mu 1-mediated [35S]GTP-gamma-S incorporation into CHO membrane preparations. In kind it is functional. Background: GTPγS resists hydrolysis and so accumulates on activated G proteins.
Test [8] has as its target T1, Mu-type opioid receptor. The experiment in a line: Compound tested at 10 uM for the ability to induce Opioid receptor mu 1-mediated binding of [35S]GTP-gamma-S to G proteins in CHO membrane preparations. In kind it is functional, cell membranes. In short, it runs like this:
as §1

Sequence of Opioid receptors; mu & kappa (Homo sapiens) (P35372 whole entry, looked up): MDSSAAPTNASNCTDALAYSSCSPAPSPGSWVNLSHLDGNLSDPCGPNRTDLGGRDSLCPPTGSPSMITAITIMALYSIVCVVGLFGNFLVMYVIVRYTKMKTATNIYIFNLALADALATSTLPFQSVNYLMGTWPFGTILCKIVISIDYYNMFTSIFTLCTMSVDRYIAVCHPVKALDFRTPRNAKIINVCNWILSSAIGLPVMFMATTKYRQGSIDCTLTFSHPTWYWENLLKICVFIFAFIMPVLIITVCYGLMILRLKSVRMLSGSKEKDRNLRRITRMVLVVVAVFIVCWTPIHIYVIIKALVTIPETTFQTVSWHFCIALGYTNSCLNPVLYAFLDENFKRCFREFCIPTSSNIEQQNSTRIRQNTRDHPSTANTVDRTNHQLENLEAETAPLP
Sequence of Opioid receptors; mu & kappa (Homo sapiens) (P41145 whole entry, looked up): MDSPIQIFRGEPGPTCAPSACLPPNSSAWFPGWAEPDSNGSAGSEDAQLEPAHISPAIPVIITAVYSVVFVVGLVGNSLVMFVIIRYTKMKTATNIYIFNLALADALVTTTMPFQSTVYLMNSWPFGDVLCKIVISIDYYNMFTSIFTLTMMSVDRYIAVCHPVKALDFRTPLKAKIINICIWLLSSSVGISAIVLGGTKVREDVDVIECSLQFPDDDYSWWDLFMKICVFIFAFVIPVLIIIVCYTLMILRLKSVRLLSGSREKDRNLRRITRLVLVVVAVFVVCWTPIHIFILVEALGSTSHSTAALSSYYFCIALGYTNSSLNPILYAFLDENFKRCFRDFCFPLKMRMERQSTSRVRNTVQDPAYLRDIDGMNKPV
Sequence of Opioid receptors; mu & delta (Homo sapiens) (P35372 whole entry, looked up): as the sequence (P35372 whole entry, looked up) above
Sequence of Opioid receptors; mu & delta (Homo sapiens) (P41143 whole entry, looked up): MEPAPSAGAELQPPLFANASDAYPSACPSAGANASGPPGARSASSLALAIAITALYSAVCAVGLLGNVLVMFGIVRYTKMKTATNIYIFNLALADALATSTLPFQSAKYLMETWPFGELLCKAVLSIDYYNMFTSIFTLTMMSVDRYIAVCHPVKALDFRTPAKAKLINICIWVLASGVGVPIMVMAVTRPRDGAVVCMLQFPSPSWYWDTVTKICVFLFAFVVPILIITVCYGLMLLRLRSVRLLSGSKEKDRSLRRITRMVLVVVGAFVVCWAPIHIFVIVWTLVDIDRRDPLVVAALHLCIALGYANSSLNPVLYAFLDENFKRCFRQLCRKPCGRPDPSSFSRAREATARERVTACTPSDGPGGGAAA
T1 sequence (P35372 whole entry): as the sequence (P35372 whole entry, looked up) above
Sequence of Delta-type opioid receptor (P41143 whole entry): as the sequence (P41143 whole entry, looked up) above
Sequence of Kappa-type opioid receptor (P41144 whole entry): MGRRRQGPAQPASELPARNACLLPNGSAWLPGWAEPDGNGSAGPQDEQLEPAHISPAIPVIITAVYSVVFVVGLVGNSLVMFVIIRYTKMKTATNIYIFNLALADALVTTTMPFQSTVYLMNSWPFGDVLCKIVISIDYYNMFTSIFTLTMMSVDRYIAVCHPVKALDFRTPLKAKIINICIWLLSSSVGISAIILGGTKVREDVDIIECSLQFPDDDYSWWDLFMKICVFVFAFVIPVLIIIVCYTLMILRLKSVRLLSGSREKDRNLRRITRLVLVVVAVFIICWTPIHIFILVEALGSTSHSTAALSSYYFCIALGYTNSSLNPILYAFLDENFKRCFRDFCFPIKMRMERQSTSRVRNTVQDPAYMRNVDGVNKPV

As usually defined, the Ki is a dissociation constant, usually derived from enzyme kinetics or from competition with a known ligand. For `Cc1cc(O)cc(C)c1C[C@H](N)[C@@H](O)C/C=C/[C@H](O)[C@@H](Cc1ccccc1)C(=O)O[C@H](CO)Cc1ccccc1`, the Ki was determined as 0.085 µM in test [1], 0.00044 µM in test [3] and 0.017 µM in test [5]. Moreover, the Ratio worked out at 190 in test [2] and 39 in test [6]. Besides, the GTP-gamma35S bound in test [4] turned out to be 62%.

Broadly, the EC50 is the concentration giving half of the maximal effect. Read a low EC50 as a more potent agent. As to `Cc1cc(O)cc(C)c1C[C@H](N)[C@@H](O)C/C=C/[C@@H](O)[C@@H](Cc1ccccc1)C(=O)N[C@@H](Cc1ccccc1)C(N)=O`, the inhibition constant Ki in test [1] was found to be 0.021 µM; in test [3], 0.00042 µM; in test [5] it was 0.036 µM. This molecule also yielded a GTP-gamma35S bound in test [7] of 75%. Further, the Ratio in test [2] came out at 49; in test [6], 86. The same molecule gave an EC50 in test [8] of 0.0079 µM.

For the molecule `Cc1cc(O)cc(C)c1C[C@H](N)[C@@H](O)C/C=C/[C@H](O)[C@@H](Cc1ccccc1)C(=O)O[C@@H](Cc1ccccc1)C(N)=O`, the results for the inhibition constant (Ki) in test [1] and in test [5] were 0.126 µM and 0.021 µM, respectively. In test [7], the GTP-gamma35S bound was 47%. The Ratio in test [2] turned out to be 280; in test [6], 46.

In the case of `Cc1cc(O)cc(C)c1C[C@H](N)[C@@H](O)C/C=C/[C@@H](O)[C@@H](Cc1ccccc1)C(=O)NCCc1ccccc1`, the Ki in test [1] is 0.064 µM; in test [3], 0.00037 µM; in test [5] it was 0.026 µM. For the same molecule, in test [7], the GTP-gamma35S bound worked out at 48%. For the same molecule, the figures for the Ratio in test [2] and in test [6] were 170 and 70, respectively.

`NC(=O)[C@H](Cc1ccccc1)NC(=O)[C@H](Cc1ccccc1)NC(=O)[C@H]1CCCN1C(=O)[C@@H](N)Cc1ccccc1`: the GTP-gamma35S bound in test [7] stood at 100%. For the same molecule, the Ratio stood at […] in test [2] and […] in test [6].

Turning to `Cc1cc(O)cc(C)c1C[C@H](N)[C@H](O)C/C=C/[C@H](O)[C@@H](Cc1ccccc1)C(=O)NCCc1ccccc1`, the Ki in test [1] was determined as 0.051 µM; in test [3], 0.00024 µM; in test [5], 0.123 µM. Besides, the GTP-gamma35S bound in test [7] came out at 49%. The Ratio in test [2] was 210; in test [6], 510. A half-maximal effect in test [8] (EC50) was put at 0.049 µM.

In the case of `Cc1cc(O)cc(C)c1C[C@H](N)[C@H](O)C/C=C/[C@@H](O)[C@@H](Cc1ccccc1)C(=O)N[C@@H](Cc1ccccc1)C(N)=O`, the Ki in test [1] stood at 0.025 µM; in test [3], 0.0016 µM; in test [5], 0.085 µM. This molecule also displayed a GTP-gamma35S bound in test [7] of 43%. Further, the Ratio in test [2] turned out to be 16; in test [6] it was 53.

Regarding `Cc1cc(O)cc(C)c1C[C@H](N)[C@@H](O)C/C=C/[C@H](O)[C@@H](Cc1ccccc1)C(=O)N[C@H](CO)Cc1ccccc1`, the Ki is 0.069 µM in test [1], 0.00016 µM in test [3] and 0.054 µM in test [5]. Further, the GTP-gamma35S bound in test [7] came out at 44%. Besides, the values for the Ratio in test [2] and in test [6] were 430 and 340, respectively.

Turning to `Cc1cc(O)cc(C)c1C[C@H](N)[C@@H](O)C/C=C/[C@H](O)[C@@H](Cc1ccccc1)C(=O)NCCc1ccccc1`, the Ki was 0.042 µM in test [1], 0.00029 µM in test [3] and 0.099 µM in test [5]. The GTP-gamma35S bound in test [7] came out at 40%. Moreover, the Ratio was found to be 140 in test [2] and 340 in test [6].

Take `Cc1cc(O)cc(C)c1C[C@H](N)[C@@H](O)C/C=C/[C@H](O)[C@@H](Cc1ccccc1)C(=O)N[C@@H](Cc1ccccc1)C(N)=O`: the Ki in test [1] was 0.022 µM; in test [3], 0.00017 µM; in test [5], 0.04 µM. In test [7], this molecule returned a GTP-gamma35S bound of 35%. Further, the Ratio in test [2] is 130; in test [6] it was 230.

As for `Cc1cc(O)cc(C)c1C[C@H](N)[C@@H](O)C/C=C/[C@@H](O)[C@H](Cc1ccccc1)C(=O)NCCc1ccccc1`, the results for the Ki in test [1], in test [3] and in test [5] were 0.06 µM, 0.00064 µM and 0.119 µM, respectively. The same molecule had a GTP-gamma35S bound in test [7] of 52%. Also, the Ratio in test [2] is 94; in test [6], 190.

On to `Cc1cc(O)cc(C)c1C[C@H](N)[C@@H](O)C/C=C/[C@@H](O)[C@H](Cc1ccccc1)C(=O)N[C@@H](Cc1ccccc1)C(N)=O`, for which the Ki in test [1] stood at 0.05 µM; in test [3], 0.0012 µM; in test [5] it was 0.23 µM. For the same molecule, in test [7], the GTP-gamma35S bound stood at 32%. Also, the Ratio in test [2] is 41; in test [6], 190.

With `NC(=O)[C@H](Cc1ccccc1)NC(=O)[C@H](Cc1ccccc1)NC(=O)[C@@H]1CCCN1C(=O)[C@@H](N)Cc1ccccc1`, the Ki was 10.4 µM in test [1], 0.00069 µM in test [3] (cho) and […] in test [5] (hek293). This molecule displayed an EC50 in test [8] of 0.031 µM.

Regarding `Cc1cc(O)cc(C)c1C[C@H](N)[C@H](O)C/C=C/[C@H](O)[C@@H](Cc1ccccc1)C(=O)N[C@@H](Cc1ccccc1)C(N)=O`, the Ki in test [1] amounted to 0.015 µM; in test [3], 0.0012 µM; in test [5] it was 0.046 µM. In addition, the GTP-gamma35S bound in test [7] worked out at 14%. In addition, the figures for the Ratio in test [2] and in test [6] were 13 and 38, respectively.

With `Cc1cc(O)cc(C)c1C[C@H](N)[C@@H](O)C/C=C/[C@H](O)[C@@H](Cc1ccccc1)C(=O)OCCc1ccccc1`, in test [7], the GTP-gamma35S bound was 79%. Further, the inhibition constant (Ki) in test [3] came out at 0.00024 µM; in test [5] it was 0.056 µM. The same molecule registered an EC50 in test [8] of 0.0042 µM.

On to `Cc1cc(O)cc(C)c1C[C@H](N)[C@H](O)C/C=C/[C@@H](O)[C@@H](Cc1ccccc1)C(=O)NCCc1ccccc1`, for which the Ki in test [1] came out at 0.069 µM; in test [3], 0.00072 µM; in test [5] it was 0.066 µM. For the same molecule, the GTP-gamma35S bound in test [7] worked out at 27%. The Ratio in test [2] was found to be 96; in test [6], 91.
